Screening results as filed in PubChem.
CAL PDZ FP-1: human CAL PDZ-peptide interaction inhibition. Q9HD26. purified CAL PDZ, TMR-peptide fluorescence polarization, 1 h. inhibition, % at 20 µM. 0.02% of 330,000 active. AID 504414;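 active = highest replicate inhibition of at least 40%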;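 note: plate controls were DMSO neutral control wells for no effect and unlabeled competitor peptide control wells for full effect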
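Assay system – tagged CAL PDZ protein CerCALP, purified · Timing – 1 h at RT · Compound – single point, 20 µM · Measured by – fluorescence polarization from S- and P-plane intensities, G-factor corrected · Evaluation – inhibition from polarization loss · Probe or stimulus – TMR reporter peptide T*-PRC34 · Buffer or medium – pH 7.4 phosphate-saline buffer, reducing agent, detergent, IgG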
CAL PDZ FP-2: CAL PDZ (human) peptide binding inhibition | Q9HD26 | AID 602252 | 0.92% of 300,000 active | purified CAL PDZ, TMR-peptide fluorescence polarization, 1 h | inhibition, % at 24.9 µM;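 active = mean inhibition of at least 30% with at least half of replicates also reaching 30%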;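 note: 0% = DMSO neutral control and 100% = excess unlabeled competitor peptide PRC23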
dFosB act: mouse delta FosB homodimer activation; P13346; purified delta FosB, TAMRA-CDK5 oligo fluorescence polarization; percent of positive-control signal above neutral wells; activation, % at 25 µM; 0.99% of 340,000 active; AID 493131;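 active = mean activation above about 17%, with every replicate also reaching it, limit read from the data, passing the limit was not always enough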
Target sequence (P13346 whole entry, looked up): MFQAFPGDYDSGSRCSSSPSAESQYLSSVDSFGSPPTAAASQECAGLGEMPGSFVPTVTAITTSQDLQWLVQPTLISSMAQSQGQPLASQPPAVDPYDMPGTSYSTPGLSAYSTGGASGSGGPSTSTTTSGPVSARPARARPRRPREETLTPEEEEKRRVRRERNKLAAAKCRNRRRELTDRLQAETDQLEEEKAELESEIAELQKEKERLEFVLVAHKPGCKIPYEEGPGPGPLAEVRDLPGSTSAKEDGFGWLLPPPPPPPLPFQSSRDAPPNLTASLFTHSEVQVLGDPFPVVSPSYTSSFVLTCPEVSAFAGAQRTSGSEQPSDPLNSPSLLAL
SR-BI HDL uptake: mouse SR-BI HDL lipid transfer inhibition | ldlA[mSR-BI] CHO cells, DiI-HDL uptake fluorescence, 3 h | Q61009 | inhibition, % at 12.5 µM | 0.96% of 320,000 active | AID 488896;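 active = mean replicate inhibition of at least 70% and a set share of replicates each scoring 70 or more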;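 note: 0% = median of neutral control wells and 100% = median of positive control wells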
SR-BI uptake up: SR-BI HDL lipid transfer activation; AID 504775; 0.096% of 320,000 active; CHO ldlA[mSR-BI] cells, DiI-HDL uptake fluorescence, 3 h; 100 = double the neutral-control signal; activation, % at 12.5 µM;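 active = mean replicate activation of at least 60% and every replicate at or above 60%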;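 note: 0% = median plate neutral-control signal and 100% = twice that signal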
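Material – SR-BI-overexpressing, LDLR-lacking CHO cells · Medium – BSA-supplemented, HEPES-buffered Ham's F12, pH 7.4 · Doses – single concentration · Times – compound with DiI-HDL co-incubation, 3 h at 37 °C · Measured by – bottom-read fluorescence, 550/595 nm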
Active calls of the source: *; . = not tested or not shown; + = active, no number. Most compounds without a hit are left out; they make up all but 2.8% or so of the library.

SMILES	CAL PDZ FP-1	CAL PDZ FP-2	dFosB act	SR-BI HDL uptake	SR-BI uptake up
O=[N+]([O-])c1ccc(NN=Cc2cc(Br)ccc2O)nc1	-1	4	10	135*	-135
Cc1cnc(C(=O)OCC(=O)Nc2ncc(Cl)cc2Cl)cn1	0	-3	-3	-21	21
NCC1CC2c3ccccc3C1c1ccccc12 (centres undefined)	.	92*	-2	-9	9
CCOc1ccc(NC(=O)CCNC(=O)c2ccco2)cc1	1	57*	-5	-6	6
N#Cc1ccc(NC(=O)Nc2cccc(C#N)c2)cc1	-9	-7	-12	38	-38
O=C1NC(=O)/C(=C\c2cn(Cc3ccccc3F)c3ccccc23)N1	0	59*	1	12	-12
Cc1cc2oc(C(=O)Nc3ccc(S(=O)(=O)Nc4ncccn4)cc3)cc(=O)c2cc1Cl	-1	90*	-5	-12	12
COCCN1CC(=O)N2C(c3cccc(OC)c3)c3[nH]c4ccccc4c3C[C@H]2C1=O (some centres undefined)	-2	-3	-6	39	-39
CC1(C)Cc2nc3sc4c(NCCO)ncnc4c3cc2CS1	-2	1	-15	79*	-79
Cc1cc(C)c2c(=O)[nH]c(SCC(=O)Nc3ccccc3)nc2n1	0	.	-8	-9	9
Nc1nnc(SCC(=O)OCC(=O)c2ccccc2Br)s1	-1	5	5	-12	12
CN(/N=C/c1ccncc1)c1cnc2ccccc2n1	-1	8	-41	13	-13
Cc1ccc(NC(=O)C2CCCN2C(=O)c2cccs2)cc1C (centres undefined)	-1	.	2	-12	12
O=C(CSc1nccc(-c2cccs2)n1)Nc1cccc(Cl)c1Cl	0	51*	-2	-4	4
Cc1ccccc1CNC(=O)c1ccc2ccccc2n1	-1	76*	-5	-12	12
CC1CCN(C(=O)COc2ncnc3ccccc23)CC1	-1	49*	-2	-17	17
Cc1nn(C(C)(C)C)c(OC(=O)c2ccco2)c1Sc1ccccc1	.	141*	-6	-12	12
COc1ccc(NC(=O)N(C)C[C@H]2Oc3c(NC(=O)Cc4ccccc4)cccc3C(=O)N([C@H](C)CO)C[C@@H]2C)cc1	-1	-5	-6	36	-36
CCOc1ccc(S(=O)(=O)NCCC(=O)NCCc2ccc(C(C)C)cc2)cc1	-3	-5	-8	23	-23
COC(=O)c1cccc(NC(=O)Nc2ccccc2OC)c1	0	-2	-5	81*	-81
COc1ccc(-c2csc(C3=C(O)CN(Cc4ccc(Cl)cc4)C3=N)n2)cc1OC	0	-1	-1	87*	-87
COc1ccc2[nH]c3c(=O)n(CCCC(=O)NC4CCCCC4C)c(=S)[nH]c3c2c1 (centres undefined)	-2	0	52*	5	-5
Cc1nn2c(NCCCN(C)C)c3c(nc2c1-c1ccccc1)CCCC3	0	+	-2	0	0
CC(=O)Nc1ccc(C=C(C(C)=O)C(C)=O)cc1	0	.	7	-16	16
C/C(=N\N1C(=O)c2ccccc2NC1c1ccccc1)c1ccccc1O (centres undefined)	-1	4	-1	85*	-85
SMILES	CAL PDZ FP-1	CAL PDZ FP-2	dFosB act	SR-BI HDL uptake	SR-BI uptake up
C(=C\c1nccc2c1[nH]c1ccccc12)/c1ccccc1	-2	7	42*	59	-59
C/C=C/C1=CC(=O)C[C@H](c2ccc(OC)c(OC)c2)C1	0	-2	1	7	-7
Cc1cccc(N2CCc3c2nc2ccc(Br)cc2c3N)c1	0	1	33*	91*	-91
O=C(Cc1nnc(NC(=O)c2ccccc2)s1)N/N=C/c1cccc(O)c1	-2	-8	1	46	-46
COc1ccc(OCC(=O)Nc2ccc3c(c2)nc(CN2CCCC2)n3C)cc1	-1	58*	1	20	-20
Cc1nc2cc(NC(=O)Nc3ccccc3Cl)ccc2n1C	-2	-3	-8	12	-12
C/C(Cc1ccccc1)=N\NC(=O)CNC(=O)c1ccc(Cl)cc1	0	.	0	-6	6
CCc1ccccc1NC(=O)c1nnn(CC(=O)Nc2ccccc2C)c1N	-3	2	-1	-20	20
CC1(C)CC(=O)C=C(/C=C/c2ccccc2)C1	-1	2	-5	7	-7
Cc1cccc(C)c1OCC(=O)Nc1oc(-c2ccccc2)c(-c2ccccc2)c1C#N	0	-4	-1	82*	-82
Cc1ccc(C(=O)Nc2nc3ccc(S(C)(=O)=O)cc3s2)cc1C	0	-4	-5	59	-59
COc1ccc(OC)c(CNS(=O)(=O)c2cn(C)cn2)c1	-2	-3	-1	-13	13
CCOC(=O)C1CCCN(CC(=O)Nc2nccs2)C1 (centres undefined)	-2	0	-1	-6	6
O=C(Nc1ccc(N2CCCC2)cc1)c1ccc2ccccc2c1	-1	1	10	88*	-88
Cc1cc(C)c2[nH]c(C)c(CN3CCCCCC3)c(=O)c2c1	0	2	-3	.	.
Cc1[nH]c(C)c(S(=O)(=O)N(Cc2ccccc2)C(C)C)c1C(=O)N1CCCC1	-1	-4	-3	-17	17
O=C(NCC(=O)N1CCN(c2ccccc2F)CC1)c1ccco1	-1	71*	-2	-2	2
O=C(COC(=O)/C=C/c1ccc(C(F)(F)F)cc1)NCC1CCCCC1	-1	.	-1	-16	16
Cc1ccc(-c2nc3ccccc3c(=O)o2)cc1	35	48*	-1	3	-3
O=C(NCCS(=O)(=O)NCC1CCCO1)c1ccccc1 (centres undefined)	1	-2	-4	1	-1
Oc1ccccc1/C=N/NC(=S)NC1CC2CC1C1C=CCC21 (centres undefined)	-1	-4	-11	85*	-85
O=C(CN1CCOCC1)N/N=C/c1c(O)ccc2ccccc12	-2	-7	-4	25	-25
COc1ccc(C2NCCc3c2[nH]c2ccccc32)cc1CSc1nc2ccccc2s1 (centres undefined)	-2	-2	80*	-22	22
Cc1c(C#N)c2ccccc2n1CC(=O)NC(C)c1ccccc1 (centres undefined)	-2	-4	-9	5	-5
